This is a sample that favours compounds with a hit; in the whole collection about 3.6% have one here.
PAFAH2 FP inh: PAFAH2 enzyme inhibitors, primary screen, biochemical, fluorescence polarization, human; inhibition, % at 3.39 µM; Platelet-activating factor acetylhydrolase 2, cytoplasmic (Homo sapiens), Q99487; recombinant PAFAH2, FP-rhodamine activity probe; 340,000 tested, 0.99% active;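 active means inhibition above the mean over all tested compounds plus 3 SD, cut at about 30% in these data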;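 further: inhibitors block probe labeling of enzyme so polarization drops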
VIM-2 inh: VIM-2 metallo-beta-lactamase inhibitors, primary screen, biochemical, epi-absorbance readout, Pseudomonas aeruginosa enzyme; inhibition, % at 5.6 µM; 290,000 tested, 0.89% active; purified VIM-2, nitrocefin hydrolysis, epi-absorbance fluorescence;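 active means inhibition above the mean of all tested compounds plus 3 SD, cutoff set per screening run, cut at about 7.5% in these data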;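 further: red hydrolysis product quenches plate fluorescence so inhibitors raise well fluorescence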
IMP-1 inhibitor: IMP-1 metallo-beta-lactamase inhibitors, primary screen, biochemical, epi-absorbance readout, Pseudomonas aeruginosa enzyme. metallo-beta-lactamase IMP-1 (Pseudomonas aeruginosa). 290,000 tested, 0.45% active. inhibition, % at 5.6 µM. purified IMP-1, nitrocefin hydrolysis, epi-absorbance fluorescence;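 active means inhibition above the mean plus 3 SD of all compounds in the same screening run, cut at about 4.5% in these data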
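assay system = purified recombinant IMP-1 metallo-beta-lactamase enzyme | schedule = 15 min preincubation plus 25 min reaction at 25 °C | signal = Epi-absorbance fluorescence, 480 nm excitation, 530 nm emission | read-out basis = percent inhibition from optical density relative to buffer-blank wells | controls = IMP-1 with DMSO as 0%, enzyme-free DMSO as 100%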
PAFAH1B2 inh: PAFAH1B2 enzyme inhibitors, primary screen, biochemical, fluorescence polarization, human; Platelet-activating factor acetylhydrolase IB subunit alpha2 (Homo sapiens), P68402; recombinant PAFAH1B2, FP-rhodamine activity probe; inhibition, % at 3.39 µM; 340,000 tested, 1.2% active; AID 492953, 2010;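 active means inhibition above the mean of all tested compounds plus 3 SD, cut at about 24% in these data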
Target sequence (P68402 whole entry, looked up): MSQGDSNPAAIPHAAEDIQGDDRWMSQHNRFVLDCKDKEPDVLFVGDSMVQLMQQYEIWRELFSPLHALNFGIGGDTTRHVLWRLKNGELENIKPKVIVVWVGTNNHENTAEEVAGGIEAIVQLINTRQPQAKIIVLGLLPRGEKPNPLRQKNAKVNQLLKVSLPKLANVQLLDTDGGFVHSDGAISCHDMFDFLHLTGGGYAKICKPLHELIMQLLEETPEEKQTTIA
pPAFAH FP inh: pPAFAH enzyme inhibitors, primary screen, biochemical, fluorescence polarization, human; Platelet-activating factor acetylhydrolase (Homo sapiens), Q13093; recombinant pPAFAH, FP-rhodamine probe fluorescence polarization; inhibition, % at 3.39 µM; 330,000 tested, 1.5% active; AID 463082, 2010;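 active means inhibition above the mean inhibition across the screen plus 3 SD, cut at about 25% in these data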;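 further: inhibitors block binding of the rhodamine activity-based probe so polarization drops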
PAFAH1B3 FP inh: PAFAH1B3 enzyme inhibitors, primary screen, biochemical, fluorescence polarization, human; inhibition, % at 3.39 µM; recombinant PAFAH1B3, FP-rhodamine probe; 340,000 tested, 0.28% active;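 active means inhibition above the screen-wide average of all tested compounds plus 3 SD, cut at about 25% in these data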
Target sequence (Q15102 whole entry, looked up): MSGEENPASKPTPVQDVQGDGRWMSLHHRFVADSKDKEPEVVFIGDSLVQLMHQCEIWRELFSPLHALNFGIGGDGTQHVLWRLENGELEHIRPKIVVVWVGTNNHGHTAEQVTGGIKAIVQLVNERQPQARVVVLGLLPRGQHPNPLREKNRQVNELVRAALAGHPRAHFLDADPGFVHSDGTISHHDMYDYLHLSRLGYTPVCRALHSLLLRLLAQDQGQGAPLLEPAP
Hits are given with their value; - = inactive; . = not tested or not shown.

SMILES	PAFAH2 FP inh	VIM-2 inh	IMP-1 inhibitor	PAFAH1B2 inh	pPAFAH FP inh	PAFAH1B3 FP inh
NC(=O)c1ccc(NC(=O)COC(=O)CCCN2C(=O)c3cccc4cccc(c34)C2=O)cc1	-	-	-	-	-	-
COc1ccc(NC(=S)NNS(=O)(=O)c2ccc3ccccc3c2)c(OC)c1	-	-	-	-	-	-
CCN(CC)CCCNC(=O)Cn1cnc2ccc(S(=O)(=O)N3CCC(C)CC3)cc2c1=O	-	-	-	-	-	-
Cc1ccc(-c2nn3c(C)nnc3c3ccccc23)cc1S(=O)(=O)NC(C)c1ccccc1 (configuration not stated)	-	-	-	25.9	-	-
CC1=C(C(=O)OCCc2ccccc2)C(c2ccsc2)NC(=O)N1C (configuration not stated)	-	-	-	68	28	-
COc1ccc(CC(=O)OCC(=O)NC2CCCC(C)C2C)cc1OC (configuration not stated)	-	.	.	-	-	-
CC(C)Cn1c(-c2csc(C(C)C)c2)n[nH]c1=S	.	-	-	.	-	.
Cc1ccccc1NC(=S)NCc1ccc2c(c1)cc(C)n2C	-	-	43	-	-	-
CCSc1nc(NCCN(C)C)c2c3c(sc2n1)COC(C)(CC)C3 (configuration not stated)	-	8.5	-	-	-	-
Cc1ccccc1C(=O)Nc1nnc(S(=O)(=O)N(C)Cc2ccco2)s1	-	9.8	-	-	-	-
CC1(OC(=O)CCc2ccccc2)C(=O)C=C2C=C(c3ccsc3)OC=C2C1=O (configuration not stated)	.	.	.	.	55	.
CCN1/C(=C/C(C)=O)Sc2ccc(OC)cc21	-	-	-	-	-	-
Cc1cccc(NC2=C(NCCO)C(=O)c3ccccc3C2=O)c1	-	-	-	-	-	-
Cn1cnc(S(=O)(=O)N2CCN(c3ccc(Cl)cc3)CC2)c1	-	-	-	28	-	-
COc1ccc(S(=O)(=O)N2CCOCC2)cc1NC(=O)CN(C)Cc1c(F)cccc1Cl	-	-	-	-	-	-
Cc1ccccc1C1=C/C(=C(\SS/C(C(=O)c2ccc(OCC(=O)O)c(Cl)c2Cl)=C2\C=C(c3ccccc3C)SS2)C(=O)c2ccc(OCC(=O)O)c(Cl)c2Cl)SS1	34	.	.	26	.	-
NC(=O)c1ccc(NC(=O)COC(=O)c2ccccc2Nc2ccccc2)cc1	-	-	-	-	-	-
O=C(Nc1ccc(Cl)cc1)OCc1cn(-c2ccccc2)nn1	-	-	7.5	-	-	-
O=c1cc(O)nc(SCc2ccc(Cl)cc2)[nH]1	-	-	-	56	-	-
O=C(O)c1ccccc1C(=O)NCCc1c(C(=O)O)[nH]c2ccc(Cl)cc12	-	10	-	33	-	-
O=C(CCSCc1cccc(Cl)c1)NCCc1ccc(Cl)cc1	-	-	-	28.4	-	-
CSc1nc2[nH]c3c(c2c2ncnn12)CCCC3	-	11.3	-	-	-	-
O=C(Cc1ccc(Cl)cc1)NCC(=O)N1CCCCCC1	-	-	-	-	-	-
COc1ccc(C(=O)c2c(-c3ccsc3)oc3ccc(-c4ccc(OC)cc4)cc23)cc1	.	.	.	.	-	.
N#Cc1cc2c(nc1SCC(O)CS(=O)(=O)Cc1ccc(Cl)cc1)CCCC2 (configuration not stated)	-	-	-	30	-	-
SMILES	PAFAH2 FP inh	VIM-2 inh	IMP-1 inhibitor	PAFAH1B2 inh	pPAFAH FP inh	PAFAH1B3 FP inh
O=C(NCCN1CCOCC1)C1CC(=O)N(c2cccc(C(F)(F)F)c2)C1 (configuration not stated)	-	.	.	-	.	-
CN(C)c1ccsc1C(=O)NNS(=O)(=O)c1ccc(Cl)cc1	-	.	.	32	-	-
C/C(=N\NC(=O)c1cccs1)c1ccc2c(c1)OCO2	.	-	-	.	28	.
Cc1ccc(-n2nc3c(=O)n(CC(=O)NCCc4ccc(Cl)cc4)nc(C)c3c2C)cc1	-	-	18.1	-	-	-
COc1ccc(CNC(=O)COC(=O)c2ccc(C)c(S(=O)(=O)N3CCOCC3)c2)cc1	-	.	.	-	-	-
Cc1cccc(NS(=O)(=O)c2cccc(C(=O)NCC(c3ccco3)N3CCCCC3)c2)c1 (configuration not stated)	-	.	.	-	33	-
Cc1ccc(C2(c3noc(CN4CCC(C(=O)N5CCOCC5)CC4)n3)CCCC2)cc1	-	-	-	27	-	-
COCC(C)N=C1NN=C(c2cc(C)n(Cc3ccccc3Cl)c2C)CS1 (configuration not stated)	-	-	-	-	26.4	-
CCN1CCN(CCC(=O)Nc2ccc(F)c(F)c2)CC1	-	-	-	-	-	-
COCCCNC(=O)C1CCN(S(=O)(=O)c2ccc3nc4c(c(C(=O)O)c3c2)CCCCC4)CC1	-	-	-	-	-	-
Cc1oc(-c2cccc(Cl)c2)nc1CSc1nc2c(c(=O)[nH]1)CCC2	-	-	-	-	-	-
Cc1ccc(NC(=O)CNCc2ccccc2Cl)cc1S(=O)(=O)N(C)C	-	-	37	-	-	-
COc1cc(/C=C2\SC(=O)N(Cc3ccc(Cl)cc3)C2=O)cc([N+](=O)[O-])c1O	49	-	-	39	.	-
Cc1ccc(C(=O)NC2CCCc3ccccc32)o1 (configuration not stated)	-	-	-	-	-	-
CCOC(=O)C1CCN(S(=O)(=O)c2cn(C)cn2)CC1	-	-	-	-	-	-
CCC(C)CCCCCCCCCCC(=O)O (configuration not stated)	-	.	.	48.4	-	-
CCCc1cc(C(=O)Nc2ccc(C(=O)c3ccc(C)cc3)cc2)n(C)n1	-	-	-	-	-	-
Cc1ccc(Oc2ccc(S(=O)(=O)Nc3ccc(C(=O)O)cc3)cc2)cc1	-	.	.	-	29	-
CCCC(N)CCCCCC(=O)O (configuration not stated)	-	-	-	-	.	-
O=C(CN1C(=O)/C(=C2\SC(=S)N(CCS(=O)(=O)O)C2=O)c2ccccc21)Nc1cccc(Br)c1	-	-	13	-	-	-
Cc1ccc(S(=O)(=O)NCCc2ccc(S(N)(=O)=O)cc2)cc1	-	-	-	-	-	-
O=c1[nH]c(=O)n(C2OC(CO)C(O)C2O)cc1Br (configuration not stated)	-	-	-	-	-	-
COc1cc(NC(=O)CSc2ncnc3sc4c(c23)CCCC4)c(C(=O)O)cc1OC	-	-	-	-	25.8	-
O=C1C(Nc2ccc(O)cc2)=C/C(=N/S(=O)(=O)c2cccs2)c2ccccc21	34.7	-	-	28.5	.	64.0
Cc1ccc(S(=O)(=O)Nc2c(C)n(C)n(-c3ccccc3)c2=O)cc1C(=O)NCc1ccco1	-	.	.	-	.	-
COc1ccc2nc(N3C(=O)CC(C(C)c4ccccc4)C3=O)sc2c1 (configuration not stated)	-	-	7.9	-	-	-
